M5 antag: human M5 muscarinic receptor antagonists, primary screen, CHO cells, Fluo-8 calcium fluorescence. Muscarinic acetylcholine receptor M5 (Homo sapiens), P08912. CHO-hM5 cells, ACh EC80. inhibition, % at 3 µM. hit rate 0.59% among 360,000. AID 624040, 2012;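 active = inhibition above a per-plate cutoff, the mean of that plate's test compounds plus 3 SD, cut at about 27% in these data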;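 also: 0% = acetylcholine EC80 with DMSO and 100% = DMSO without agonist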
Target sequence (P08912 whole entry, looked up): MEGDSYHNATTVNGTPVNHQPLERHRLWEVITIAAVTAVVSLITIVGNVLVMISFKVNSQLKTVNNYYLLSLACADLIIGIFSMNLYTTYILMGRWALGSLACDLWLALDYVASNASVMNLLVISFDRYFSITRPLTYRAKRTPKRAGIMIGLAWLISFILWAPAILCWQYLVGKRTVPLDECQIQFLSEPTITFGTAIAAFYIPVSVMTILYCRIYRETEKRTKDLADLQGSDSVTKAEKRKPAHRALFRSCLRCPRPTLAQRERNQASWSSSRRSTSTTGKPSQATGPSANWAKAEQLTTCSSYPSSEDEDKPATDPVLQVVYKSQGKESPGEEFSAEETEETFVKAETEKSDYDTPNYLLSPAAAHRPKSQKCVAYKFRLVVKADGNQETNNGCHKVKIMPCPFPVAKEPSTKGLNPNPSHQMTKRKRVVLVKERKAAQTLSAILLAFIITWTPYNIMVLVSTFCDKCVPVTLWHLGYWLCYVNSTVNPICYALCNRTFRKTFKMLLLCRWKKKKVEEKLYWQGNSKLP
M4 PAM: human M4 muscarinic receptor positive allosteric modulators, primary screen, CHO-K1 cells, Fluo-8 calcium fluorescence; CHO-K1 hM4/Gqi5, ACh EC20; 0% = ACh EC20, 100% = maximal ACh; Muscarinic acetylcholine receptor M4 (Homo sapiens), P08173; hit rate 0.4% among 360,000; activation, % at 3 µM;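 active = activation above its plate's cutoff, the mean activation of sample wells plus 3 SD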
M4 ag: human M4 muscarinic receptor agonists, primary screen, CHO-K1 cells, Fluo-8 calcium fluorescence; Muscarinic acetylcholine receptor M4 (Homo sapiens), P08173; CHO-K1 hM4/Gqi5; vehicle 0%, full acetylcholine response 100%; AID 624127, 2012; activation, % at 3 µM; hit rate 0.14% among 360,000;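 active = activation above the run mean over all test wells plus 3 SD, cut at about 32% in these data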;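 also: peak over basal fluorescence ratio per well then scaled between controls; 0% = DMSO wells and 100% = acetylcholine at EC100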
CHRM5 agonist: human M5 muscarinic receptor agonists, primary screen, CHO-K1 cells, Fluo-8 calcium fluorescence; CHO-K1 hM5 cells; 0% DMSO wells, 100% maximal acetylcholine response; activation, % at 3 µM; hit rate 0.19% among 360,000;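 active = activation above the run's mean over test compounds plus 3 SD, cut at about 23% in these data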;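 also: signal is peak over basal fluorescence ratio across the kinetic read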
M4 antag: human M4 muscarinic receptor antagonists, primary screen, CHO cells, Fluo-8 calcium fluorescence. Muscarinic acetylcholine receptor M4 (Homo sapiens), P08173. CHO-hM4 cells, ACh EC80. inhibition, % at 3 µM. hit rate 0.73% among 360,000. AID 624125, 2012;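 active = inhibition above its plate's cutoff, the mean inhibition of sample wells plus 3 SD, cut at about 27% in these data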;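 also: 0% = acetylcholine EC80 with DMSO and 100% = DMSO without agonist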
M5 PAM: human M5 muscarinic receptor positive allosteric modulators, primary screen, CHO-K1 cells, Fluo-8 calcium fluorescence. Muscarinic acetylcholine receptor M5 (Homo sapiens), P08912. CHO-K1 hM5, ACh EC20 PAM; 0% = ACh EC20, 100% = ACh EC100. activation, % at 3 µM. hit rate 0.3% among 360,000. AID 624038, 2012;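 active = activation above the run cutoff, the mean activation of all test compounds plus 3 SD, cut at about 18% in these data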
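system = human M5 receptor in CHO-K1 cells | reagent = EC20 acetylcholine as agonist stimulus | compound dosing = single-point, 3 µM nominal | incubation = Fluo-8 loading 80 min at 37 °C plus 30 min room temperature | detection = Fluo-8 calcium dye fluorescence, kinetic read | benchmarks = low control EC20 acetylcholine (0%), high control EC100 acetylcholine (100%)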
Starred values were filed as active, the others as inactive; + = active, no number. This is a sample that favours compounds with a hit; in the whole collection about 1.8% have one here.

SMILES | M5 antag | M4 PAM | M4 ag | CHRM5 agonist | M4 antag | M5 PAM
C=CCn1c(SCCC)nc(O)cc1=O | 9 | -4 | 62* | 22 | 2 | -9
O=C(NN=C1CCCC1)c1n[nH]c2c1CCC2 | -6 | 27* | 1 | 2 | -1 | 7
CCCCn1c(=NC(=O)c2ccco2)c(C(=O)OCC)cc2c(=O)n3cccc(C)c3nc21 | -12 | 8 | 5 | 3 | -11 | 22*
COCCSc1nc(N)c(NC(=O)c2ccco2)c(=O)[nH]1 | 1 | 4 | 1 | -1 | 10 | 2
CC[C@H](C)[C@H]1CNC(=S)N1CC1CCN(CCCC2CCCC2)CC1 | 16 | -14 | 2 | -3 | 27* | -17
COc1ccc(-c2noc(CCCCC(=O)N3CCN(c4cc(C)ccc4C)CC3)n2)cc1 | 32* | -11 | 8 | 7 | 30* | -13
Cc1c(Cl)cccc1NC(=O)CSc1nc(=O)n(CCCN2CCOCC2)c2c1CCCC2 | -1 | -3 | 4 | 0 | -13 | -2
CCCNC(=O)C1(C)CCCN(C(=O)c2cccnc2Oc2ccccc2)C1 (stereo not given) | -1 | 0 | 0 | 1 | -9 | -1
Cc1cn([C@H]2C[C@H](O)[C@@H](CNC/C=C/c3ccccc3[N+](=O)[O-])O2)c(=O)[nH]c1=O | 4 | 9 | 1 | 0 | -11 | -3
OC(CCN1CCCC1)(c1ccccc1)C1CCCCC1 (stereo not given) | 99* | -17 | 1 | -2 | 99* | -19
Cc1ccc(NC(=O)C2CCN(c3ncnc4sc(C)c(C)c34)CC2)cc1S(=O)(=O)N(C)C | 0 | -14 | 14 | -2 | -1 | -14
Cc1ccc(-c2cc(C(=O)Nc3cnn(C45CC6CC(CC(C6)C4)C5)c3)no2)cc1 | -3 | 11 | 4 | 2 | 3 | 4
CC(CNC(=O)CCCn1ncn2c(cc3occc32)c1=O)c1ccccc1 (stereo not given) | -15 | 16* | 2 | -2 | -5 | 10
CCOc1ccc(NC(=O)CN(C)C(=O)CCC2CCCCC2)cc1OCC | 10 | 2 | 3 | -3 | 2 | 1
CC(C)Cc1ccc(C(C)C(=O)Nc2ccc(O)cc2)cc1 (stereo not given) | 27* | -20 | 79* | 44* | 34* | -6
COc1cccc(CN2CC(C(=O)N(C)CCCC3CCCC3)CCC2=O)c1 (stereo not given) | 5 | -5 | 1 | -2 | 6 | -4
COc1ccc2c(c1)OC[C@H]1[C@H]2N2C(=O)c3cc(C)ccc3NC(=O)[C@@]2(C)[C@H]1c1ccccc1 | -3 | -10 | 0 | 3 | 23 | 0
O=C(Cn1ncc2c([nH]c3ccccc32)c1=O)NCCc1ccc(Cl)cc1 | 8 | -3 | 1 | -1 | 4 | -5
O=C(CCc1nnc2n(CCc3ccccc3)c(=O)c3ccccc3n12)NCCCN1CCCCC1 | -6 | -13 | 8 | -6 | 37* | 3
Cc1cc(C)nc(NS(=O)(=O)c2ccc(NC(=O)C3CC3)cc2)n1 | 7 | 3 | 1 | -1 | -13 | 0
CC(C)(C)Nc1nc(Nc2ccc([N+](=O)[O-])cc2)nc(NC(C)(C)C)n1 | 23 | 15* | 6 | 3 | 20 | -1
O=C1NC(=S)S/C1=C\c1cc(Cl)cc(Cl)c1O | 30* | -13 | 52* | 193* | 12 | -41
O=C(CCC1CCCC1)NCc1cccs1 | -1 | 20* | 0 | -2 | 21 | 2
COc1ccc(/C=C2\COc3ccccc3C2=O)cc1OC | 6 | -5 | 5 | -1 | 5 | -4
O=C(CC1C(=O)NCCN1CC1CCCCC1)NCCCN1CCOCC1 (stereo not given) | 18 | -3 | 1 | -4 | 0 | -5
SMILES | M5 antag | M4 PAM | M4 ag | CHRM5 agonist | M4 antag | M5 PAM
Cc1csc(NC(=O)C(CC(C)C)NS(=O)(=O)c2ccc3c(c2)oc(=O)n3C)n1 (stereo not given) | 2 | -12 | 0 | 5 | 34* | -7
COC(=O)C(Cc1ccc(O)cc1)NC(=O)C1CCN(S(=O)(=O)c2ccc(C)cc2)CC1 (stereo not given) | 15 | -4 | 2 | 2 | 0 | -3
O=C(/C=C/c1ccc(Cl)cc1)OCC(=O)c1ccc[nH]1 | 7 | 7 | 8 | -8 | -8 | -4
OC[C@@H]1CN(CCN2CCOCC2)C[C@H](n2cnc3c(NC4CCC4)ncnc32)O1 | 18 | 5 | 1 | -3 | -8 | 4
Cc1ccccc1S(=O)(=O)NC(=O)C1(C)CCN1C(=O)C/C=C/c1ccccc1 (stereo not given) | -3 | -13 | 0 | -1 | 85* | -3
COc1ccc(C(=O)CSc2nc3nn(-c4ccccc4)c(=O)c-3c3n2CCCCC3)c(OC)c1 | -5 | 2 | 1 | -1 | -8 | 4
CC(=O)Oc1ccc2c(c1)Oc1cc(OC(C)=O)ccc1C21OC(=O)c2ccccc21 | 102* | -17 | 865* | + | 101* | -21
Cc1ccc(C2OCC(C)([N+](=O)[O-])CO2)cc1 (stereo not given) | 9 | -3 | 0 | 1 | -2 | 6
CC(C)(C)NC(=O)C(c1ccccn1)N(C(=O)c1csnn1)C1CCCCC1 (stereo not given) | -8 | 4 | 1 | 0 | 2 | 9
CCCCCCSc1cccc(-c2nc3ccc(C)cn3c2NCc2ccccc2)c1 | 14 | -9 | 5 | -2 | 14 | -3
COc1cccc(N(C(=O)Cn2nnc3ccccc32)C(C(=O)NCc2ccco2)c2cccnc2)c1 (stereo not given) | -1 | 1 | 1 | 0 | -4 | 2
CN1CCC(=O)N(CCOc2ccccc2)CC1 | -15 | 21 | 1 | 2 | -15 | 20*
COc1ccc(NC(=O)C(C)N2C(=O)c3ccccc3C2=O)c(OC)c1 (stereo not given) | -18 | -3 | 0 | 3 | -3 | 18*
Cc1cc(C)c2nc(N(CCCN(C)C)C(=O)c3ccc4c(c3)OCCO4)sc2c1 | 10 | 29* | 15 | -8 | 19 | -23
Cc1nc(-c2cc(-c3nc(-c4ccc(C(C)(C)C)cc4)no3)no2)cs1 | 15 | -21 | 7 | 2 | 28* | -12
